Bioassay records from PubChem.
In the library only some 9.2% were active in any assay of this set; here they are far more common.
HCT116 PTEN-null: suppresses growth of cells with PTEN deletion. HCT116 PTEN-null viability, CellTiter-Glo, 60 h; active compounds read low. viability, % at 10 µM. actives 1.2% (n = 140,000). AID 827;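 active = viability at or below a set limit, 4 SD under the median of all tested compounds, cut at about 3.7% in these data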;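 also: PTEN knockout HCT116 line with beta catenin targeted HCT116 as companion control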
Autophagy mod: alters autophagy in cells; MEF GFP-LC3 puncta imaging; test concentration mostly 10 µM; calls only at 10 µM (by protocol); actives 0.98% (n = 190,000);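 active = percentage of spot-positive cells more than 3 SD above its plate mean, without a fluorescence outlier flag or 80% toxicity; inconclusive = no clear call, values can overlap the other calls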;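 also: spot-positive cell cutoff set from DMSO-treated cells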
Dynein transport: dynein cargo transport inhibition; 3617.4 mouse cells, GR-EGFP nuclear translocation imaging; test concentration mostly 20 µM; stimulated with dexamethasone, 1 µM; active compounds read low; z-score, hits read low; actives 0.47% (n = 220,000);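 active = plate z-score of nuclear minus cytoplasmic receptor signal below a set negative limit, without overly bright fluorescence or cell loss, cut at about -3.5 in these data, passing the limit was not always enough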;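 also: z-score of nuclear minus cytoplasmic ring GR-EGFP intensity difference per well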
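Buffer or medium – tet-free medium with charcoal-stripped serum · Signal – automated 10x imaging of fixed Hoechst-stained cells · Also added – dexamethasone agonist, 1.0 µM final, for 30 min · Incubation – induction 48 h, compound 1 h, agonist 30 min · Read-out – GR-EGFP nuclear translocation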
L major viab: Leishmania major promastigote growth inhibition; AID 1063; actives 9% (n = 200,000); inhibition, % at 10 µM; Leishmania major promastigotes, resazurin fluorescence viability; in the data active = inhibition above about 50%;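 also: promastigotes grown with compound for 44 hours at 28 °C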
bCat KO growth: beta-catenin-lacking colon tumor cell growth suppression; viability, % at 10 µM; AID 818; HCT116 beta-catenin knockout viability, CellTiter-Glo, 60 h; active compounds read low; actives 1.5% (n = 140,000);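 active = viability at or under a set limit, the compound median less 4 SD, cut at about 6% in these data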;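 also: 0% = Hyamine 1622 control at 20 µM and 100% = untreated cell control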
Dynein confirm: dynein cargo transport inhibition, confirmation. 3617.4 GR-EGFP nuclear translocation imaging, dexamethasone-induced. actives 69% (n = 1,000). calls only at 20 µM. AID 463116. shares compounds with Dynein transport;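 active = inhibition of receptor movement into the nucleus at or above a set limit in both runs, with normal cell brightness and cell count; inconclusive = limit reached in only one run, brightness and count normal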;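 also: dexamethasone at 1 µM final in well for 30 min; nuclear minus cytoplasmic GR-EGFP mean intensity difference in channel 2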
Numbers without * were called inactive; i = inactive; ? = inconclusive; . = no result shown; + = active, no number.

SMILES	HCT116 PTEN-null	Autophagy mod	Dynein transport	L major viab	bCat KO growth	Dynein confirm
Cc1ccc(C(=O)Nc2ccccc2C(=O)NC(Cc2ccccc2)C(=O)O)cc1 (stereo not drawn)	.	i	0.028	4	.	.
O=C1C(Cl)=C(Nc2ccc3cn[nH]c3c2)C(=O)c2ccccc21	.	.	-3.9*	.	.	+
CCCn1ncc(CN2CCCC(C(=O)c3cccc(OC(C)C)c3)C2)c1C (stereo not drawn)	.	.	-0.59	.	.	.
COC(CN(C(=O)CCl)C(C(=O)NC1CCCC(C)C1C)c1ccc(C)cc1)OC (stereo not drawn)	99	i	-4.3*	100*	89	+
CCCCN1C(=O)C2NN=C(C(=O)OC)C2C1=O (stereo not drawn)	98	i	0.28	-6	108	.
Cc1c(-c2ccc(O)cc2)nc2nc(-c3ccccc3)c(-c3ccccc3)nn12	.	.	-5.3	.	.	+
CN1CCN(C2=Nc3cc(Cl)ccc3Nc3ccccc32)CC1	92	i	-0.31	-8	96	.
CC(C)[C@@H]1CC[C@@H](C)C[C@H]1OC(=O)C[n+]1cc(-c2ccc(Cl)cc2)n2c1CCCCC2	.	.	-0.94	.	.	.
O=[N+]([O-])c1ccc(C=Nc2ccc(Cl)c([N+](=O)[O-])c2)s1	.	i	-5.6*	100*	.	+
O=C(Cc1cccs1)Nc1nc(-c2ccc(F)cc2F)cs1	20	i	-3.5*	98*	24	i
COc1cc(/C=N/NC(N)=S)ccc1OC(=O)c1ccc(C)cc1	65	i	0.61	10	66	.
Nc1nc(SCC(=O)c2c(N)n(Cc3ccccc3)c(=O)[nH]c2=O)n[nH]1	.	.	-0.56	.	.	.
O=C(/C=C/c1ccccn1)c1cc(Br)ccc1O	.	.	-4.8*	.	.	+
Cc1ccc(-c2c[n+](Cc3ccc(Cl)cc3)c3n2CCC3)cc1	.	.	-0.67	.	.	.
CCn1c(=O)c([N+](=O)[O-])c(Cl)c2ccccc21	.	i	-6.1*	-3	.	+
CCn1c(C)nc2cc(C(=O)NNC(=S)Nc3ccc(OC)cc3)ccc21	.	i	1.6	-1	.	.
O=C(CSc1nc2ccc(Cl)cc2[nH]1)NC1CCCc2ccccc21 (stereo not drawn)	56	i	0.1	9	57	.
CCOc1ccc(NC(=O)CCC(=O)NNC(=O)Nc2cccc(Cl)c2)cc1	.	i	1.3	-6	.	.
COc1ccc(C(=O)n2nc(-c3ccco3)nc2SC)cc1OC	108	i	-4*	-3	104	i
Cc1ccccc1NC(=O)COC(=O)c1ccc(S(C)(=O)=O)c([N+](=O)[O-])c1	.	i	-4.4*	-6	.	+
COc1cccc(/C=C/C(=O)c2cccc([N+](=O)[O-])c2)c1	.	i	-4.5*	98*	.	+
Cc1ccnc(SCc2cc(=O)c(OC(=O)c3cc([N+](=O)[O-])ccc3Cl)co2)n1	96	i	-4.7*	-6	89	+
Cc1ccc(/C=C2\CCC3=C2OC(N)=C(C#N)C3c2ccc(C)cc2)cc1 (stereo not drawn)	79	+	-9	100*	82	i
CCCCN(CC)C(=O)Cc1ccc(Br)cc1	98	i	-0.081	-7	96	.
O=C(NN=C1CCCCCC1)C(=O)Nc1cccc(Br)c1	87	i	0.12	-4	97	.
SMILES	HCT116 PTEN-null	Autophagy mod	Dynein transport	L major viab	bCat KO growth	Dynein confirm
COc1ccc(CCN=C(N)NS(=O)(=O)c2ccc(C)cc2)cc1OC	.	i	-0.23	12	.	.
Cc1cc(N2CC(C(=O)NCc3cccnc3)CC2=O)ccc1C(C)C (stereo not drawn)	.	.	2.3	.	.	.
COc1cc(/C=C2\SC(=O)NC2=O)ccc1Oc1ccc([N+](=O)[O-])cc1[N+](=O)[O-]	.	i	-3.8*	44	.	?
CC(=O)OCCN(C)c1cc(SC(C)C)c2nonc2c1[N+](=O)[O-]	.	i	-4.7*	10	.	+
COc1cccc(/C=C/C(=O)c2cccc([N+](=O)[O-])c2)c1OC	.	+	-5.3*	100*	.	+
CCCCNC(=O)CC1Nc2ccccc2NC1=O (stereo not drawn)	98	i	0.25	-2	95	.
N=c1oc2c3c4c(cc2cc1C(=O)Nc1ccccc1)CCCN4CCC3	68	i	-4.6*	45	84	+
N#CCCN(C(=O)CCl)c1cccc(Cl)c1	.	i	-3.8*	51*	.	+
CCCCn1nnc(NC(=O)c2ccc(-c3ccccc3[N+](=O)[O-])o2)n1	.	i	0.03	17	.	.
N#Cc1ccccc1/C=N/Nc1nc(-c2ccccc2)c2cc(Cl)ccc2n1	21	i	0.0038	3	16	.
COc1ccc(/C=C/C(=O)Nc2cc(C(F)(F)F)ccc2Cl)cc1OC	80	i	-0.63	-2	94	.
O=C(Oc1oc(-c2ccco2)nc1C=Nc1ccccc1)c1ccoc1	96	i	-4*	-6	98	+
COC(=O)c1scc(C)c1NC(=O)/C=C/C(=O)O	.	.	-3.8*	.	.	i
CC1(C)CC(N=c2cc(-c3ccccc3)oc3ccc(Cl)cc23)CC(C)(C)N1	.	+	-3.5*	101*	.	i
COc1cc(CCC(=O)NNC(=O)c2ccc(C)cc2)cc(OC)c1OC	.	i	1	-2	.	.
CC(=O)OCCNc1cc(SC(C)C)c2nonc2c1[N+](=O)[O-]	.	i	-1.2	6	.	.
O=c1oc(-c2ccco2)nc2ccccc12	92	i	-3.6*	2	104	i
COc1ccc(/C=C/C(=O)c2cc(Br)ccc2OC(=O)c2ccco2)cc1OC	12	i	-3.7*	79*	11	+
CC(=O)c1c(C)[nH]c(C(=O)COC(=O)CN(C)S(=O)(=O)c2ccc(Cl)cc2)c1C	104	i	0.64	-6	95	.
CNC(=S)N1N=C(c2ccc(OC)cc2)CC1c1ccccc1Cl (stereo not drawn)	.	.	-0.36	.	.	.
O=C(NCc1cccnc1)/C(=C\c1ccc(-c2ccc(Cl)c(Cl)c2)o1)S(=O)(=O)c1ccccc1	1.5*	i	-4.2*	100*	1.8*	+
O=S1(=O)CC=C(CSC(=S)NC2CCS(=O)(=O)C2)C1 (stereo not drawn)	.	i	-4.8*	76*	.	+
CCCCNC(=S)Nc1ccc(-c2nc3ccc(C)cc3s2)cc1	63	i	0.15	4	73	.
COc1ccc(-c2c(C#N)c(N)nc3sc(C(=O)c4ccccc4)c(N)c23)cc1	65	i	-3.9	7	83	i
CC1CCCCC1NC1=NCCCS1 (stereo not drawn)	.	i	0.73	5	.	.
Cc1ccc(S(=O)(=O)Nc2ccc3c(c2)nc2n3CCN(Cc3ccccc3)C2)cc1	84	i	-3.5*	99*	84	i
CCOc1ccc2nc(SC3CC(=O)N(c4ccc(OC)cc4OC)C3=O)sc2c1 (stereo not drawn)	.	i	-4.9*	-4	.	+
